Results reported in ChEMBL document CHEMBL1122844, “Novel nonnarcotic analgesics with an improved therapeutic ratio. Structure-activity relationships of 8-(methylthio)- and 8-(acylthio)-1,2,3,4,5,6-hexahydro-2,6-methano-3-benzazocines” (J Med Chem, 1985).

Assays:
[1] = system: Mus musculus; experiment: Percent analgesic activity in mice after subcutaneous administration at dose 10 mg/kg; assay type: functional
Procedure, shortened: (§1)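 Acetic acid writhing test in mice, 10 per group. Drug given sc or po; sc dosing simultaneous with ip 0.7% AcOH. Starting 15 min after AcOH, writhing observed for 5 min at 15-min intervals, four times in all. A mouse writhing more than once within 5 min counted as having no analgesic effect.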

[2] = system: Mus musculus; experiment: Percent analgesic activity in mice after peroral administration at dose 20 mg/kg; assay type: functional; details: route oral; procedure, shortened: as §1
[3] = system: Mus musculus; experiment: Effective dose required to produce analgesic action in mice after peroral administration; assay type: functional; details: po; procedure, shortened: as §1
[4] = target: Opioid receptor (Rattus norvegicus, UniProt P33533+P34975+P33535); experiment: Inhibitory activity against opiate receptor in rat using [3H]naloxone as radioligand
[5] = Ratio of ED50 with/without Naloxone (0.2 mg/kg) after simultaneous injection of drug; assay type: organism-based
Procedure, shortened: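 Mouse acetic acid writhing test (ip 0.7% AcOH, 10 mice/group, four 5-min observations at 15-min intervals; more than one writhe in 5 min = no analgesia). ED50 determined with drug alone and with naloxone 0.2 mg/kg injected simultaneously with the drug; value is ratio of ED50 with/without naloxone.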

[6] = system: Mus musculus; experiment: Percent analgesic activity in mice after peroral administration at dose 10 mg/kg; assay type: functional; details: route oral; procedure, shortened: as §1
[7] = system: Mus musculus; experiment: Percent analgesic activity in mice after subcutaneous administration; 20-30%; assay type: functional; procedure, shortened: as §1

CC(C)=CCN1CC[C@@]2(C)c3cc(SC(=O)c4ccccc4)ccc3C[C@H]1[C@@H]2C
Analgesic activity [1]: 20%

C[C@H]1C2Cc3ccc(SC(=O)c4ccccc4)cc3[C@]1(C)CCN2Cc1ccccc1
Analgesic activity [2]: 30%

CC(C)=CCN1CC[C@@]2(C)c3cc(O)ccc3C[C@@H]1[C@@H]2C
ED50 [3]: 0.36 mg/kg

CCOC(=O)Sc1ccc2c(c1)[C@]1(C)CCN(CCc3ccccc3)C(C2)[C@@H]1C
ED50 [3]: 18.5 mg/kg

C[C@H]1[C@@H]2Cc3ccc(SC(=O)c4ccccc4)cc3[C@]1(C)CCN2C
Analgesic activity [1]: 30%

C[C@H]1C2Cc3ccc(SC(=O)C(C)(C)C)cc3[C@]1(C)CCN2C
ED50 [3]: 6.4 mg/kg

C[C@H]1C2Cc3ccc(OC(=O)c4ccccc4)cc3[C@]1(C)CCN2C
ED50 [3]: 1.7 mg/kg | IC50 [4]: 107 nM | Ratio [5]: 6.4

C[C@H]1C2Cc3ccc(O)cc3[C@]1(C)CCN2CCc1cccs1
ED50 [3]: 0.071 mg/kg

C[C@H]1C2Cc3ccc(SC(=O)c4ccccc4)cc3[C@]1(C)CCN2CCc1cccs1
Analgesic activity [2]: 40%

CC(C)=CCN1CC[C@@]2(C)c3cc(SC(=O)c4ccccc4)ccc3CC1[C@@H]2C
ED50 [3]: 4 mg/kg

CC(C)=CCN1CC[C@@]2(C)c3cc(SC(=O)C(C)(C)C)ccc3CC1[C@@H]2C
Analgesic activity [6]: 50%

C[C@H]1C2Cc3ccc(SC(=O)c4ccc(Cl)cc4)cc3[C@]1(C)CCN2CCc1ccccc1
Analgesic activity [2]: 40%

C[C@H]1C2Cc3ccc(SC(=O)c4ccccc4)cc3[C@]1(C)CCN2C
ED50 [3]: 1.05 mg/kg | IC50 [4]: 1530 nM | Ratio [5]: 1.7

C[C@H]1C2Cc3ccc(O)cc3[C@]1(C)CCN2C
ED50 [3]: 0.46 mg/kg

CCC(=O)Sc1ccc2c(c1)[C@]1(C)CCN(CCc3ccccc3)C(C2)[C@@H]1C
ED50 [3]: 7 mg/kg

C[C@H]1C2Cc3ccc(SC(=O)c4ccc(Cl)cc4)cc3[C@]1(C)CCN2C
ED50 [3]: 2.8 mg/kg

C[C@H]1[C@@H]2Cc3ccc(O)cc3[C@]1(C)CCN2C [METAZOCINE]
Analgesic activity [7]: 20%

C[C@H]1[C@H]2Cc3ccc(SC(=O)c4ccccc4)cc3[C@]1(C)CCN2C
ED50 [3]: 1 mg/kg

COc1ccc(C(=O)Sc2ccc3c(c2)[C@]2(C)CCN(CC=C(C)C)C(C3)[C@@H]2C)cc1
ED50 [3]: 5.3 mg/kg

C[C@H]1C2Cc3ccc(SC(=O)C(C)(C)C)cc3[C@]1(C)CCN2CCc1ccccc1
ED50 [3]: 5.2 mg/kg

CN1CC[C@]23c4c5ccc(O)c4O[C@H]2[C@@H](O)C=C[C@H]3[C@H]1C5 [MORPHINE]
ED50 [3]: 0.52 mg/kg

CC(C)=CCN1CC[C@]2(C)c3cc(O)ccc3C[C@H]1[C@H]2C [(+)-PENTAZOCINE]
ED50 [3]: 1.6 mg/kg | Analgesic activity [1]: 20%

C[C@H]1C2Cc3ccc(SC(=O)c4ccccc4)cc3[C@]1(C)CCN2CCc1ccccc1
ED50 [3]: 1.7 mg/kg

CC(C)=CCN1CC[C@@]2(C)c3cc(SC(=O)c4ccc(Cl)cc4)ccc3CC1[C@@H]2C
ED50 [3]: 6 mg/kg

COc1ccc(C(=O)Sc2ccc3c(c2)[C@]2(C)CCN(C)C(C3)[C@@H]2C)cc1
ED50 [3]: 4.8 mg/kg

COc1ccc(C(=O)Sc2ccc3c(c2)[C@]2(C)CCN(CCc4ccccc4)C(C3)[C@@H]2C)cc1
ED50 [3]: 5.3 mg/kg

CC(C)=CCN1CC[C@@]2(C)c3cc(OC(=O)c4ccccc4)ccc3CC1[C@@H]2C
ED50 [3]: 2.6 mg/kg

CC(C)=CCN1CC[C@@]2(C)c3cc(SC(=O)c4ccccc4)ccc3C[C@@H]1[C@@H]2C
ED50 [3]: 0.74 mg/kg

CC(=O)Sc1ccc2c(c1)[C@]1(C)CCN(C)C(C2)[C@@H]1C
ED50 [3]: 4.5 mg/kg

C[C@H]1C2Cc3ccc(O)cc3[C@@]1(C)CCN2CCc1ccccc1
ED50 [3]: 0.135 mg/kg

C[C@H]1[C@H]2Cc3ccc(O)cc3[C@@]1(C)CCN2C
ED50 [3]: 0.27 mg/kg
